In ChEMBL document CHEMBL4396897, “Potent 5-Cyano-6-phenyl-pyrimidin-Based Derivatives Targeting DCN1-UBE2M Interaction” (J Med Chem, 2019):
Active and inactive are the calls of the source. The rule behind the calls is not given here.

Legend:
DCN1-like protein 1 [1] = molecular target: T1, DCN1-like protein 1 (Homo sapiens, UniProt Q96GG9); assay: Binding affinity to N-terminal His6-tagged recombinant human DCN1 expressed in Escherichia coli BL21-AI assessed as reduction in DCN1-FAM-labelled N-terminal acetylated UBE2M (1 to 12 residues) protein-protein interaction after 30 mins by fluorescence polarization competitive binding assay
DCN1-like protein 1 [2] = molecular target: T1, DCN1-like protein 1; assay: Binding affinity to N-terminal GST tagged recombinant human DCN1 (58 to 259 residues) expressed in Escherichia coli BL21(DE3) assessed as reduction in DCN1-FAM-labelled N-terminal acetylated UBE2M (1 to 21 residues) protein-protein interaction after 30 mins by HTRF assay
KYSE-70 cell line = assay: Antiproliferative activity against human KYSE-70 after 72 hrs by MTT assay; format: functional, cell-based; conditions: KYSE-70, 72 h
In short: (§1)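 MTT viability assay: cells seeded at 2~5×10^3 per well, exposed to serial dilutions of compound for 72h, then MTT (5 mg/mL in PBS) added for 4h at 37°C. Formazan dissolved in DMSO and read at 490nm. IC50 reported as mean ± SD of three independent experiments.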

PC-3 = assay: Antiproliferative activity against human PC3 after 72 hrs by MTT assay; format: functional, cell-based; conditions: PC-3, 72 h; in short: as §1
MCF7 = assay: Antiproliferative activity against human MCF7 after 72 hrs by MTT assay; format: functional, cell-based; conditions: MCF7, 72 h; in short: as §1
PC-9 = assay: Antiproliferative activity against human PC9 by MTT assay; format: functional, cell-based; in short: as §1
SMMC-7721 = assay: Antiproliferative activity against human SMMC7721 after 72 hrs by MTT assay; format: functional, cell-based; conditions: SMMC-7721, 72 h; in short: as §1
[3] = molecular target: DCN1-like protein 1/NEDD8-conjugating enzyme Ubc12 (Homo sapiens) (UniProt Q96GG9+P61081); assay: Inhibition of DCN1-UBE2M protein-protein interaction in human NCI-H1975 cells assessed as stabilization of DCN1 at 10 uM incubated for 5 hrs at 53 degC by cellular thermal shift assay; format: cell-based
In short: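 H1975 cells exposed to 10µM compound or 1‰ DMSO for 3-5h (5h in legend), collected, aliquoted and heated 10 min across 43–61°C. Cells lysed by three liquid-nitrogen freeze-thaw cycles and centrifuged at 12,000×g for 20 min. Soluble DCN1 in supernatant quantified by Western blot band intensity; at least three experiments.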

T1 sequence (Q96GG9 whole entry, the tested form may be a part): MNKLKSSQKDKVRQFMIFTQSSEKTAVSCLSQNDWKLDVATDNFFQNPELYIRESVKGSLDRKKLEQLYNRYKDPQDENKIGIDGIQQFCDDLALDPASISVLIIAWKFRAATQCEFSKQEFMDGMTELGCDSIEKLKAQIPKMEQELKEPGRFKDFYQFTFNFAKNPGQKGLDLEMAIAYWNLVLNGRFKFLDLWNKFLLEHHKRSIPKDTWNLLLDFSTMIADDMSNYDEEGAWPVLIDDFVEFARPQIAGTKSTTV
Sequence of DCN1-like protein 1/NEDD8-conjugating enzyme Ubc12 (Homo sapiens) (P61081 whole entry, looked up): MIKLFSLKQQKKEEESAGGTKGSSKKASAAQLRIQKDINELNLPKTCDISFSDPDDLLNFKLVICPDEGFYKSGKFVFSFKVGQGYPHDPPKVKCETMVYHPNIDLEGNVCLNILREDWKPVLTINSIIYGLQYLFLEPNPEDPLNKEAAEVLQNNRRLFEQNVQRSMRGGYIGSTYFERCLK
Sequence of DCN1-like protein 1/NEDD8-conjugating enzyme Ubc12 (Homo sapiens) (Q96GG9 whole entry, looked up): as the sequence (Q96GG9 whole entry, the tested form may be a part) above

| SMILES | IC50 (DCN1-like protein 1 [1]) | IC50 (DCN1-like protein 1 [2]) | IC50 (KYSE-70 cell line) | IC50 (PC-3) | IC50 (MCF7) | IC50 (PC-9) | IC50 (SMMC-7721) | inhibition [3] |
| --- | --- | --- | --- | --- | --- | --- | --- | --- |
| C#CCSc1nc(Sc2nnnn2C)c(C#N)c(-c2cc(OC)c(OC)c(OC)c2)n1 | 0.36 µM | 0.25 µM |  |  |  |  |  |  |
| C#CCSc1nc(Sc2nnnn2CCN(C)C)c(C#N)c(-c2cccc(Cl)c2)n1 | 0.106 µM | 0.38 µM | 5.32 µM | 3.54 µM | 4.12 µM | 6.48 µM | 8.64 µM |  |
| CCCSc1nc(Sc2nccs2)c(C#N)c(-c2ccc(Cl)cc2)n1 | > 10 µM | > 10 µM |  |  |  |  |  |  |
| C#CCSc1nc(Sc2nnnn2C)c(C#N)c(-c2ccc(C(C)C)cc2)n1 | 1.09 µM | 0.369 µM |  |  |  |  |  |  |
| C#CCSc1nc(Sc2nc(C)cs2)c(C#N)c(-c2cc(OC)c(OC)c(OC)c2)n1 | > 10 µM | > 10 µM | > 20 µM | > 20 µM | > 20 µM | > 20 µM | > 20 µM | inactive |
| C#CCSc1nc(Sc2nnnn2C)c(C#N)c(-c2ccc(Cl)cc2)n1 | 0.0785 µM | 0.102 µM |  |  |  |  |  |  |
| N#Cc1c(Sc2nccs2)nc(SCc2cn(Cc3ccccc3)nn2)nc1-c1ccc(Cl)cc1 | > 10 µM | > 10 µM |  |  |  |  |  |  |
| C#CCSc1nc(Sc2nc[nH]n2)c(C#N)c(-c2cc(OC)c(OC)c(OC)c2)n1 | 1.22 µM | > 5 µM | > 20 µM | > 20 µM | > 20 µM | > 20 µM | > 20 µM |  |
| C#CCSc1nc(Sc2nnnn2C)c(C#N)c(-c2ccccc2)n1 | > 20 µM | > 20 µM |  |  |  |  |  |  |
| C#CCSc1nc(Sc2nccn2C)c(C#N)c(-c2cc(OC)c(OC)c(OC)c2)n1 | > 10 µM | > 2.5 µM |  |  |  |  |  |  |
| C#CCSc1nc(Nc2ccc(OC)cc2)c(C#N)c(-c2cc(OC)c(OC)c(OC)c2)n1 | > 10 µM | > 10 µM |  |  |  |  |  |  |
| C#CCSc1nc(Sc2nnc(N)s2)c(C#N)c(-c2cc(OC)c(OC)c(OC)c2)n1 | 0.821 µM | 0.107 µM |  |  |  |  |  |  |
| C#CCSc1nc(Nc2nnnn2C)c(C#N)c(-c2cc(OC)c(OC)c(OC)c2)n1 | > 10 µM | > 10 µM |  |  |  |  |  |  |
| C#CCSc1nc(Sc2nccs2)c(C#N)c(-c2ccc(Br)cc2)n1 | 0.552 µM | 0.189 µM | 10.9 µM | 8.53 µM | 11.6 µM | 12.1 µM | 3.99 µM |  |
| C#CCSc1nc(Sc2nccs2)c(C#N)c(-c2ccc(Cl)c(Cl)c2)n1 | 0.063 µM | 0.112 µM |  |  |  |  |  |  |
| C#CCSc1nc(Sc2nccs2)c(C#N)c(-c2ccc(Cl)cc2)n1 | 0.0366 µM | 0.096 µM | 5.35 µM | 3.62 µM | 3.23 µM | 4.13 µM | 6.04 µM |  |
| C#CCSc1nc(Sc2nnnn2C)c(C#N)c(-c2ccc3oc(=O)ccc3c2)n1 | 1.25 µM | 0.82 µM |  |  |  |  |  |  |
| C#CCSc1nc(Sc2nnnn2CCN(C)C)c(C#N)c(-c2ccc(Cl)cc2)n1 | 0.0635 µM | 0.123 µM | 6.56 µM | 7.17 µM | 6.18 µM | 5.3 µM | 7.34 µM |  |
| C#CCSc1nc(Sc2nnnn2CCN(C)C)c(C#N)c(-c2ccc(Cl)c(Cl)c2)n1 | 0.391 µM | 0.172 µM |  |  |  |  |  |  |
| C#CCSc1nc(-c2cc(OC)c(OC)c(OC)c2)c(C#N)c(N2CCCCC2)n1 | > 10 µM | > 5 µM |  |  |  |  |  |  |
| C#CCSc1nc(Sc2nccs2)c(C#N)c(-c2ccc3oc(=O)ccc3c2)n1 | 0.789 µM | 0.202 µM |  |  |  |  |  |  |
| C#CCSc1nc(Sc2nnnn2C)c(C#N)c(-c2cccc(OC)c2)n1 | 3.15 µM | 1.02 µM |  |  |  |  |  |  |
| C#CCSc1nc(Sc2nccs2)c(C#N)c(-c2cc(OC)c(OC)c(OC)c2)n1 | 0.141 µM | 0.077 µM |  |  |  |  |  |  |

| SMILES | IC50 (DCN1-like protein 1 [1]) | IC50 (DCN1-like protein 1 [2]) | IC50 (KYSE-70 cell line) | IC50 (PC-3) | IC50 (MCF7) | IC50 (PC-9) | IC50 (SMMC-7721) | inhibition [3] |
| --- | --- | --- | --- | --- | --- | --- | --- | --- |
| C#CCSc1nc(-c2cc(OC)c(OC)c(OC)c2)c(C#N)c(N2CCOCC2)n1 | > 10 µM | > 10 µM |  |  |  |  |  |  |
| C#CCSc1nc(-c2cc(OC)c(OC)c(OC)c2)c(C#N)c(N2CCSCC2)n1 | > 10 µM | > 5 µM |  |  |  |  |  |  |
| C#CCSc1nc(Nc2cccc(C(F)(F)F)c2)c(C#N)c(-c2cc(OC)c(OC)c(OC)c2)n1 | > 10 µM | > 10 µM |  |  |  |  |  |  |
| C#CCSc1nc(Sc2nnc(C)s2)c(C#N)c(-c2cc(OC)c(OC)c(OC)c2)n1 | 0.153 µM | 0.134 µM |  |  |  |  |  |  |
| C#CCSc1nc(Sc2nnnn2CCN(C)C)c(C#N)c(-c2ccc(C)cc2)n1 | 0.109 µM | 0.12 µM |  |  |  |  |  |  |
| C#CCSc1nc(Sc2nnnn2C)c(C#N)c(-c2cccs2)n1 | > 20 µM | > 10 µM |  |  |  |  |  |  |
| C=CCSc1nc(Sc2nccs2)c(C#N)c(-c2ccc(Cl)cc2)n1 | > 10 µM | > 10 µM |  |  |  |  |  |  |
| C#CCSc1nc(Sc2nccs2)c(C#N)c(-c2ccncc2)n1 | 1.48 µM | 1.06 µM |  |  |  |  |  |  |
| C#CCSc1nc(Sc2nccs2)c(C#N)c(-c2ccc[nH]2)n1 | > 20 µM | > 10 µM | > 20 µM | > 20 µM | > 20 µM | > 20 µM | > 20 µM |  |
| C#CCSc1nc(Sc2ccccn2)c(C#N)c(-c2cc(OC)c(OC)c(OC)c2)n1 | > 10 µM | > 2.5 µM | > 10 µM | > 10 µM | > 10 µM | > 20 µM | > 20 µM |  |
| C#CCSc1nc(Sc2nc3ccccc3s2)c(C#N)c(-c2cc(OC)c(OC)c(OC)c2)n1 | > 10 µM | > 5 µM | > 20 µM | > 20 µM | > 20 µM | > 20 µM | > 20 µM |  |
| C#CCSc1nc(Sc2nnnn2CCN(C)C)c(C#N)c(-c2ccc3oc(=O)ccc3c2)n1 | 0.666 µM | 0.815 µM |  |  |  |  |  |  |
| C#CCSc1nc(-c2cc(OC)c(OC)c(OC)c2)c(C#N)c(N2CCNCC2)n1 | > 10 µM | > 5 µM |  |  |  |  |  |  |
| C#CCSc1nc(Sc2nccs2)c(C#N)c(-c2cccc(Cl)c2)n1 | 0.362 µM | 0.14 µM |  |  |  |  |  |  |
| C#CCSc1nc(Sc2nnnn2C)c(C#N)c(-c2c[nH]c3ccccc23)n1 | > 20 µM | > 10 µM |  |  |  |  |  |  |
| C#CCSc1nc(Sc2ccc(N)s2)c(C#N)c(-c2cc(OC)c(OC)c(OC)c2)n1 | 0.196 µM | 0.066 µM |  |  |  |  |  |  |
| C#CCSc1nc(Sc2nnnn2C)c(C#N)c(-c2ccc(Cl)c(Cl)c2)n1 | 0.943 µM | 0.339 µM |  |  |  |  |  |  |
| C=CC(=O)Nc1ccccc1CN(C(=O)Nc1cccc(C(F)(F)F)c1)C1CCN(C(C)CCC)CC1 (centres undefined) |  |  | 17.9 µM | 25.3 µM | 10.2 µM | 5.59 µM | 16.2 µM |  |
| C#CCSc1nc(Sc2nnnn2C)c(C#N)c(-c2ccc[nH]2)n1 | > 20 µM | > 10 µM |  |  |  |  |  |  |
| C#CCSc1nc(Sc2nnnn2C)c(C#N)c(-c2cccc(Cl)c2)n1 | 0.644 µM | 0.291 µM |  |  |  |  |  |  |
| C#CCSc1nc(Sc2nc(C)c(C)s2)c(C#N)c(-c2cc(OC)c(OC)c(OC)c2)n1 | > 10 µM | > 10 µM | > 20 µM | > 20 µM | > 20 µM | > 20 µM | > 20 µM |  |
| C#CCSc1nc(Sc2nnnn2CCN(C)C)c(C#N)c(-c2cc(OC)c(OC)c(OC)c2)n1 | 0.591 µM | 0.199 µM |  |  |  |  |  |  |
